Results: ChEMBL document CHEMBL2062411, “Structure-activity relationship study of selective excitatory amino acid transporter subtype 1 (EAAT1) inhibitor 2-amino-4-(4-methoxyphenyl)-7-(naphthalen-1-yl)-5-oxo-5,6,7,8-tetrahydro-4H-chromene-3-carbonitrile (UCPH-101) and absolute configurational assignment using infrared and vibrational …” (J Med Chem, 2012)

Legend:
Type in all cases: cell-based
[1] = target: Excitatory amino acid transporter 1 (Homo sapiens, UniProt P43003); assay: Inhibition of human EAAT1 expressed in HEK293 cells assessed as inhibition of 3[H]-D-Aspartate uptake after 6 mins by scintillation counting method
Summary of the method: (§1)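 HEK293 cell lines expressing EAAT1, EAAT2 or EAAT3 were cultured and assayed for [³H]-D-aspartate uptake, following an earlier published protocol. Inhibition is reported as IC50 in μM, with pIC50 ± SEM.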

[2] = target: Excitatory amino acid transporter 2 (Homo sapiens, UniProt P43004); assay: Inhibition of human EAAT2 expressed in HEK293 cells assessed as inhibition of 3[H]-D-Aspartate uptake after 6 mins by scintillation counting method; summary of the method: as §1
[3] = target: T1, Excitatory amino acid transporter 3 (Homo sapiens, UniProt P43005); assay: Inhibition of human EAAT3 expressed in HEK293 cells assessed as inhibition of 3[H]-D-Aspartate uptake after 6 mins by scintillation counting method; summary of the method: as §1
T1 sequence (P43005 whole entry): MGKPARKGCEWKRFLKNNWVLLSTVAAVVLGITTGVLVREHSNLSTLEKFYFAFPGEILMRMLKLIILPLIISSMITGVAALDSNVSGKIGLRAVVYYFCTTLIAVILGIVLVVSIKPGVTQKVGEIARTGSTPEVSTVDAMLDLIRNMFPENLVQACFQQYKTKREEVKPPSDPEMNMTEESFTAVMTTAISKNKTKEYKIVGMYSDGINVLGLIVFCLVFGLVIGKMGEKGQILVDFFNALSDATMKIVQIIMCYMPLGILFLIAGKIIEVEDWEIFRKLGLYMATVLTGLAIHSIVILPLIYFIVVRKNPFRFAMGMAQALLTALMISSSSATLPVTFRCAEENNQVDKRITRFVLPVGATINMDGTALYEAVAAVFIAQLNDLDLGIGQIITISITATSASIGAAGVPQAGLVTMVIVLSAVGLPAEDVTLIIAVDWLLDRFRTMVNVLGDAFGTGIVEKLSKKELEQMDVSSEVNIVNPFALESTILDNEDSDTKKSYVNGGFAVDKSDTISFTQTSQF

Excitatory amino acid transporter 1, sequence (P43003 whole entry): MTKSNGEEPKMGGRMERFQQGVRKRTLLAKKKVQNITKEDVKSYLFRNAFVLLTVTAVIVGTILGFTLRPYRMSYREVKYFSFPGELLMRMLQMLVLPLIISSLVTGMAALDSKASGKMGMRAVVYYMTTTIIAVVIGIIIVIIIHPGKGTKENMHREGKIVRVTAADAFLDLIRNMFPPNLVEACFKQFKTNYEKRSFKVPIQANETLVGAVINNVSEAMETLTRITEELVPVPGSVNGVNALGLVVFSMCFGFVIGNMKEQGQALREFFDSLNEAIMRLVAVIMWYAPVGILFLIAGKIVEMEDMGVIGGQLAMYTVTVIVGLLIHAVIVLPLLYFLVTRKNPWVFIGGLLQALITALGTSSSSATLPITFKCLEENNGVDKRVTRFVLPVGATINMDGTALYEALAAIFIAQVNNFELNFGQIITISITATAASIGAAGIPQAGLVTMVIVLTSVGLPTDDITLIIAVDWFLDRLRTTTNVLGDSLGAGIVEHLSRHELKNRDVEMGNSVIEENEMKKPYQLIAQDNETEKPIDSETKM
Excitatory amino acid transporter 2, sequence (P43004 whole entry): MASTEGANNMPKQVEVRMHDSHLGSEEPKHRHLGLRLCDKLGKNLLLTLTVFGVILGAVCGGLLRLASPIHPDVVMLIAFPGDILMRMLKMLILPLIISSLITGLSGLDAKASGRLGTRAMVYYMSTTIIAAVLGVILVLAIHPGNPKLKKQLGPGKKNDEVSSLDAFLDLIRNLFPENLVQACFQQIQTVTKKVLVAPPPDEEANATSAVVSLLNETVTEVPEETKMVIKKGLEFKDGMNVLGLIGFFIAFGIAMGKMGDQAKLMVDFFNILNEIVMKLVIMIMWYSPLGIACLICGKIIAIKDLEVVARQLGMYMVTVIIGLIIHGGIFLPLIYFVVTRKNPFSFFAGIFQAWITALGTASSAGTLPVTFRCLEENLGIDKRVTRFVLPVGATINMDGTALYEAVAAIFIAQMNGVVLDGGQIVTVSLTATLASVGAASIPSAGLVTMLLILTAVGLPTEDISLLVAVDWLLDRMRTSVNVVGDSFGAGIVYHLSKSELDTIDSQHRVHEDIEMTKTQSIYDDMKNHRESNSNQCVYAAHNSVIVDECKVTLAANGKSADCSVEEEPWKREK

IC50 ([1]; read-out: IC50) [µM] | IC50 [2] [µM] | IC50 ([1]; read-out: pIC50 (converted)) [µM] | IC50 [3] [µM] | Compound
3.9 | – | – | – | N#CC1=C(N)OC2=C(C(=O)CC(c3ccccc3)C2)C1c1ccccc1 (stereo unspecified)
0.42 | – | – | – | CC1C(C#N)=C(N)OC2=C1C(=O)CC(c1cccc3ccccc13)C2 (stereo unspecified)
– | > 100 | > 100 | > 100 | N#CC1=C(N)OC2=C(C(=O)CN(C(=O)c3ccccc3)C2)C1c1ccccc1 (stereo unspecified)
– | > 300 | > 316 | > 300 | C[C@@H](c1ccccc1)N1CC(=O)C2=C(C1)OC(N)=C(C#N)[C@@H]2c1ccccc1

More lines, now with the values behind:

Compound | IC50 ([1]; read-out: IC50) [µM] | IC50 [2] [µM] | IC50 ([1]; read-out: pIC50 (converted)) [µM] | IC50 [3] [µM]
CC1(C)C(C#N)=C(N)OC2=C1C(=O)CC(c1ccccc1)C2 (stereo unspecified) | > 300 | – | – | –
N#CC1=C(N)OC2=C(C(=O)NC(c3ccccc3)C2)C1c1ccccc1 (stereo unspecified) | > 300 | – | – | –
N#CC1=C(N)OC2=C(C(=O)OC(c3ccccc3)C2)C1c1ccccc1 (stereo unspecified) | > 300 | – | – | –
N#CC1=C(N)OC2=C(C(=O)CN(c3ccccc3)C2)C1c1ccccc1 (stereo unspecified) | – | > 100 | > 100 | > 100
N#CC1=C(N)OC2=C(C(=O)CN(Cc3ccccc3)C2)C1c1ccccc1 (stereo unspecified) | – | > 300 | 16.2 | > 300
C[C@@H](c1ccccc1)N1CC(=O)C2=C(C1)OC(N)=C(C#N)[C@H]2c1ccccc1 | – | > 300 | 5.25 | > 300
C[C@H](c1ccccc1)N1CC(=O)C2=C(C1)OC(N)=C(C#N)[C@@H]2c1ccccc1 | – | > 300 | > 316 | > 300
C[C@H](c1ccccc1)N1CC(=O)C2=C(C1)OC(N)=C(C#N)[C@H]2c1ccccc1 | – | > 300 | 3.72 | > 300
